In the M2OR odorant receptor database:

What follows are molecules tested against T1, OR2M7 (Homo sapiens) (UniProt Q8NG81). Conditions: stereoisomer not certain.
T1 sequence (whole entry): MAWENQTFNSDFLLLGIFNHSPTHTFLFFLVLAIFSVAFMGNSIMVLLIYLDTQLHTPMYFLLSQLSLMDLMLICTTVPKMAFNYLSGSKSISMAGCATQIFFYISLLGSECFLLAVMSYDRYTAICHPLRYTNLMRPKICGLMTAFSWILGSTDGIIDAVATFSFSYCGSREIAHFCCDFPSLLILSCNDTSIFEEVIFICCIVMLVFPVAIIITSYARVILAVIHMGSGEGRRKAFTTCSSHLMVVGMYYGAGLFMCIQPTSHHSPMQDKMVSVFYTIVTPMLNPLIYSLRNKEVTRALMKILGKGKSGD
Procedure, shortened: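 Each receptor–molecule pair is labelled responsive or non-responsive (inactive) according to whether the original authors judged the measured signal statistically different from baseline. The data were taken from the main text and supplementary material of published papers and checked for typos and inconsistencies. Assay methods differed by source, with transient luciferase assays in mammalian cell lines being common.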
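Further: active if original authors judged signal statistically different from baseline.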

Which “odorant receptor agonist call” value does the source give for CCCCCCCCCCO here?
The value was “inactive”.

How did the “odorant receptor agonist call” value turn out when CCCCCCCCS was run?
The value was “inactive”.

With O=C(c1ccccc1)c1ccccc1 as the molecule, how does the “odorant receptor agonist call” value read?
The value was “inactive”.

With CCCCCCC(C)=O as the molecule, how does the “odorant receptor agonist call” value read?
Its value is “inactive”.

For CCCCC(C)=O, which “odorant receptor agonist call” value is on record?
The value was “inactive”.

c1ccccc1 was tested. Which “odorant receptor agonist call” value did it give?
The value was “inactive”.

How did the “odorant receptor agonist call” value turn out when CCC(S)C(C)CO (configuration not stated) was run?
Its value is “inactive”.

Which “odorant receptor agonist call” value does the source give for CCCCCCC(=O)[O-].[H+] here?
The value was “inactive”.

CCCCCCCO was tested. Which “odorant receptor agonist call” value did it give?
Its value is “inactive”.

Which “odorant receptor agonist call” value does the source give for CCCCCCCCCC(=O)[O-].[H+] here?
Its value is “inactive”.

With CCC(=O)O as the molecule, how does the “odorant receptor agonist call” value read?
Its value is “inactive”.

For C=C(C)C1CCC(C)C(=O)C1 (configuration not stated), which “odorant receptor agonist call” value is on record?
Its value is “inactive”.

For CCCCCCCCC(=O)O, which “odorant receptor agonist call” value is on record?
Its value is “inactive”.

For CCCCCCCC(=O)[O-].[H+], which “odorant receptor agonist call” value is on record?
Its value is “inactive”.

With COc1cc(C(=O)O)ccc1O as the molecule, how does the “odorant receptor agonist call” value read?
The value was “inactive”.

Which “odorant receptor agonist call” value does the source give for CCCCCC1=C(C)CCC1=O here?
The value was “inactive”.

With O=C1CCOc2ccccc21 as the molecule, how does the “odorant receptor agonist call” value read?
Its value is “inactive”.

How did the “odorant receptor agonist call” value turn out when C=CCOC(=O)CCCCCC was run?
The value was “inactive”.

With CCCCCCOC(C)=O as the molecule, how does the “odorant receptor agonist call” value read?
The value was “inactive”.

With CCCCC(=O)CC as the molecule, how does the “odorant receptor agonist call” value read?
The value was “inactive”.

With CCCCCO as the molecule, how does the “odorant receptor agonist call” value read?
Its value is “inactive”.

How did the “odorant receptor agonist call” value turn out when CCCC(C)=O was run?
Its value is “inactive”.

With CCC(=O)C(=O)CC as the molecule, how does the “odorant receptor agonist call” value read?
The value was “inactive”.

CCCCC(=O)O was tested. Which “odorant receptor agonist call” value did it give?
The value was “inactive”.

CCC(C(=O)O)c1ccccc1 (configuration not stated) was tested. Which “odorant receptor agonist call” value did it give?
Its value is “inactive”.

How did the “odorant receptor agonist call” value turn out when CC(C)=CCCC(C)CCO (configuration not stated) was run?
The value was “active”.

Which “odorant receptor agonist call” value does the source give for CCCCOC=O here?
Its value is “inactive”.
